Results reported in PMC5116011 (The Journal of antibiotics, 2016).
Values after ≈ are worked out from the molar mass of the structure shown. Read-outs that look alike come from different tables or passages of the source.

Tests used:
[1] = test system: E. coli BW25113 ΔtolC derivative JW5503-1; experiment: MIC, microbroth dilution in Mueller-Hinton broth; format: cell-based, Escherichia coli; details: for MIC: Escherichia coli
E. coli BW25113 = experiment: MIC, microbroth dilution in Mueller-Hinton broth; format: cell-based, Escherichia coli; details: for MIC EC MH+BP/CCCP / MIC EC +: E. coli BW25113; for MIC EC MH+BP/CCCP: MH broth with 30 µg/ml 2,2′-bipyridyl and 50 µg/ml CCCP; for MIC EC +: with clavulanic acid (6µg/ml); for MIC: Escherichia coli, BW25113, read-out: MIC EC, E. coli BW25113, Mueller-Hinton broth (Table 2)
S. aureus NRS 70 (MRSA) = experiment: MIC, microbroth dilution in Mueller-Hinton broth; format: cell-based; details: Staphylococcus aureus, MRSA|NRS70, read-out: MIC MRSA
Outline: (§1)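 CLSI broth microdilution in cation-adjusted Mueller-Hinton broth. Inocula were grown from MH agar colonies in MH broth, with a final inoculum of 10^5 CFU/ml. Test compound final range was 200–0.2 µg/ml, incubated 37°C for 18–20 h. MIC was the lowest concentration preventing visible growth. Runs were at least duplicate, and the mean MIC was reported.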

S. pneumoniae R6 = experiment: MIC, microbroth dilution in Mueller-Hinton broth; format: cell-based; details: Streptococcus pneumoniae, R6, read-out: MIC SP
Outline: as §1

P. vulgaris ATCC 33420 = experiment: MIC, microbroth dilution in Mueller-Hinton broth; format: cell-based; details: Proteus vulgaris, ATCC33420, read-out: MIC PV
[2] = test system: S. aureus -ATCC29213 (MSSA); experiment: MIC, microbroth dilution in Mueller-Hinton broth; format: cell-based; details: Staphylococcus aureus, read-out: MIC MSSA
Outline: as §1

P. mirabilis ATCC 25933 = experiment: MIC, microbroth dilution in Mueller-Hinton broth; format: cell-based; details: Proteus mirabilis, ATCC25933, read-out: MIC PM
[3] = test system: E. coli BW25113 ΔampC derivative JW4111-2; format: cell-based, Escherichia coli; details: for MIC: Escherichia coli, BW25113, read-out: MIC ECΔampC −
P. aeruginosa PA01 = experiment: MIC, microbroth dilution in Mueller-Hinton broth; format: cell-based, Pseudomonas aeruginosa; details: for MIC PA MH+BP/CCCP / MIC PA +: P. aeruginosa PA01; for MIC PA MH+BP/CCCP: MH broth with 30 µg/ml 2,2′-bipyridyl and 50 µg/ml CCCP; for MIC PA +: with clavulanic acid (6µg/ml); for MIC: Pseudomonas aeruginosa
B. anthracis sterne = experiment: microbe, parasite or virus in culture; format: cell-based; details: Bacillus anthracis, read-out: MIC BA
B. subtilis ATCC23857 = experiment: MIC, microbroth dilution in Mueller-Hinton broth; format: cell-based; details: Bacillus subtilis, ATCC23857, read-out: MIC BS
Outline: as §1

E. faecalis ATCC33186 = experiment: MIC, microbroth dilution in Mueller-Hinton broth; format: cell-based; details: Enterococcus faecalis, ATCC33186, read-out: MIC EF
Outline: as §1

S. pyogenes ATCC700294 = experiment: MIC, microbroth dilution in Mueller-Hinton broth; format: cell-based; details: Streptococcus pyogenes, ATCC700294, read-out: MIC SPy
Outline: as §1

[4] = BW25113, read-out: MIC ECΔtolC MH
[5] = BW25113, read-out: MIC ECΔtolC MH+BP

Compound | MIC ([1]; BW25113, read-out: MIC ECΔtolC) [µg/mL] | MIC [1, 4] [µg/mL] | MIC [1, 5] [µg/mL] | MIC EC MH+BP/CCCP (E. coli BW25113) [µg/mL] | MIC EC + (E. coli BW25113) [µg/mL] | MIC (E. coli BW25113) [µg/mL] | MIC (S. aureus NRS 70 (MRSA)) [µg/mL] | MIC (S. pneumoniae R6) [µg/mL] | MIC (P. vulgaris ATCC 33420) [µg/mL] | MIC [2] [µg/mL] | MIC (P. mirabilis ATCC 25933) [µg/mL] | MIC ECΔampC + [3] [µg/mL] | MIC PA MH+BP/CCCP (P. aeruginosa PA01) [µg/mL] | MIC PA + (P. aeruginosa PA01) [µg/mL] | MIC (P. aeruginosa PA01; PA01, read-out: MIC PA) [µg/mL] | MIC (P. aeruginosa PA01; PA01, read-out: MIC PA MH) [µg/mL] | MIC (P. aeruginosa PA01; PA01, read-out: MIC PA MH+BP) [µg/mL] | MIC (P. aeruginosa PA01; PA01, read-out: MIC PA MH+CCCP) [µg/mL] | MIC (B. anthracis sterne) [µg/mL] | MIC (B. subtilis ATCC23857) [µg/mL] | other results
CC1(C)SC2C(NC(=O)C(NC(=O)C3=C(O)CNC3=O)c3ccccc3)C(=O)N2C1C(=O)O (stereo not shown) [Compound 2743] | 12.5 (≈ 26.3 µM) | 12.5 (≈ 26.3 µM) | 6.25 (≈ 13.2 µM) | 12.5 (≈ 26.3 µM) | 12.5 | 200 (≈ 422 µM) | 25 (≈ 52.7 µM) | < 0.2 | 100 (≈ 211 µM) | 0.78 (≈ 1.64 µM) | 3.13 (≈ 6.6 µM) | 6.25 | 3.13 (≈ 6.6 µM) | 12.5 | 25 (≈ 52.7 µM) | 25 (≈ 52.7 µM) | 12.5 (≈ 26.3 µM) | 6.25 (≈ 13.2 µM) | 0.78 (≈ 1.64 µM) | 0.78 (≈ 1.64 µM) | MIC ECΔtolC MH+BP/CCCP ([1]; {}): 1.56 µg/mL (≈ 3.29 µM); MIC ECΔtolC MH+CCCP ([1]; {}): 3.13 µg/mL (≈ 6.6 µM); MIC [3]: 12.5 µg/mL (≈ 26.3 µM); MIC (P. aeruginosa PA01; PA01, read-out: MIC PA −): 25 µg/mL (≈ 52.7 µM); MIC (E. faecalis ATCC33186): 12.5 µg/mL (≈ 26.3 µM); MIC (S. pyogenes ATCC700294): < 0.2 µg/mL
CC(C)CC1NC(=O)C(C(=O)NC(C(=O)NC2C(=O)N3C2SC(C)(C)C3C(=O)O)c2ccccc2)=C1O (stereo not shown) [Compound 1903] | 6.25 (≈ 11.8 µM) | 6.2 (≈ 11.7 µM) | 1.56 (≈ 2.94 µM) | 12.5 (≈ 23.6 µM) | 12.5 | 50 (≈ 94.2 µM) | 25 (≈ 47.1 µM) | 0.39 (≈ 0.735 µM) | 25 (≈ 47.1 µM) | 0.78 (≈ 1.47 µM) | 12.5 (≈ 23.6 µM) | 1.56 | 1.56 (≈ 2.94 µM) | 6.25 | 12.5 (≈ 23.6 µM) | 12.5 (≈ 23.6 µM) | 12.5 (≈ 23.6 µM) | 3.13 (≈ 5.9 µM) | 3.13 (≈ 5.9 µM) | 1.56 (≈ 2.94 µM) | MIC ECΔtolC MH+CCCP ([1]; E. coli BW25113 ΔtolC JW5503-1, MH broth containing 50 µg/ml CCCP): 1.56 µg/mL (≈ 2.94 µM); MIC [3]: 6.25 µg/mL (≈ 11.8 µM); MIC (P. aeruginosa PA01; PA01, read-out: MIC PA −): 12.5 µg/mL (≈ 23.6 µM); MIC (E. faecalis ATCC33186): 25 µg/mL (≈ 47.1 µM); MIC (S. pyogenes ATCC700294): 0.39 µg/mL (≈ 0.735 µM)
CC(C)C1NC(=O)C(C(=O)NC(C(=O)NC2C(=O)N3C2SC(C)(C)C3C(=O)O)c2ccccc2)=C1O (stereo not shown) [Compound 2744] | 3.13 (≈ 6.06 µM) | 3.13 (≈ 6.06 µM) | 3.13 (≈ 6.06 µM) | 25 (≈ 48.4 µM) | 25 | 100 (≈ 194 µM) | 25 (≈ 48.4 µM) | 0.39 (≈ 0.755 µM) | 12.5 (≈ 24.2 µM) | 1.56 (≈ 3.02 µM) | 12.5 (≈ 24.2 µM) | 12.5 | 25 (≈ 48.4 µM) | 25 | 25 (≈ 48.4 µM) | 25 (≈ 48.4 µM) | 50 (≈ 96.8 µM) | 12.5 (≈ 24.2 µM) | 6.25 (≈ 12.1 µM) | 3.13 (≈ 6.06 µM) | MIC ECΔtolC MH+BP/CCCP ([1]; {}): 0.78 µg/mL (≈ 1.51 µM); MIC ECΔtolC MH+CCCP ([1]; {}): 1.56 µg/mL (≈ 3.02 µM); MIC (P. aeruginosa PA01; PA01, read-out: MIC PA −): 25 µg/mL (≈ 48.4 µM); MIC (E. faecalis ATCC33186): 12.5 µg/mL (≈ 24.2 µM); MIC (S. pyogenes ATCC700294): 0.78 µg/mL (≈ 1.51 µM)
CC1(C)SC2C(NC(=O)C(NC(=O)C3=C(O)C(Cc4ccc([N+](=O)[O-])cc4)NC3=O)c3ccccc3)C(=O)N2C1C(=O)O (stereo not shown) [Compound 2835] | 3.13 (≈ 5.13 µM) | 3.13 (≈ 5.13 µM) | 1.56 (≈ 2.56 µM) | 12.5 (≈ 20.5 µM) | 6.25 | 100 (≈ 164 µM) | 25 (≈ 41 µM) | < 0.2 | 25 (≈ 41 µM) | < 0.2 | 25 (≈ 41 µM) | 12.5 | 12.5 (≈ 20.5 µM) | 6.25 | 25 (≈ 41 µM) | 25 (≈ 41 µM) | 25 (≈ 41 µM) | 12.5 (≈ 20.5 µM) | 3.13 (≈ 5.13 µM) | < 0.2 | MIC ECΔtolC MH+BP/CCCP ([1]; {}): 0.78 µg/mL (≈ 1.28 µM); MIC ECΔtolC MH+CCCP ([1]; {}): 1.56 µg/mL (≈ 2.56 µM); MIC (E. faecalis ATCC33186): 25 µg/mL (≈ 41 µM); MIC (S. pyogenes ATCC700294): 0.78 µg/mL (≈ 1.28 µM)
